Assay results from different studies.
Each line is one published result; the experiments were not run side by side.
Target: Serine/threonine-protein kinase pim-3 (PIM3, Homo sapiens, UniProt Q86V86)

Nc1ncnc2occ(-c3ccc(NC(=O)Nc4cc(C(F)(F)F)ccc4F)cc3)c12
remaining signal (cell-free assay; inhibitor; 20 µM): 79%

FC(F)c1nc2ccccc2n1-c1nc(N2CCOCC2)nc(N2CCOCC2)n1
remaining activity (enzyme activity; inhibitor; 10 µM): 76%

Cc1cc(C)c(-n2ccn3nc(-c4cccnc4)cc23)cc1NC(=O)c1cc(C#N)cc(S(F)(F)(F)(F)F)c1
remaining binding (cell-free assay; competition with immobilised ligand; 0.1 µM): 83.1%

Cc1ccc(C(=O)Nc2ccc(CN3CCN(C)CC3)c(C(F)(F)F)c2)cc1C#Cc1cnc2cccnn12
remaining activity (enzyme activity; inhibitor; 23.5 nM): 100%

CCCS(=O)(=O)Nc1ccc(F)c(C(=O)c2c[nH]c3ncc(-c4ccc(Cl)cc4)cc23)c1F
inhibition (enzyme activity; inhibitor; 1 µM): < 10%

CS(=O)(=O)N1CCCC(NC(=O)[C@H](CCC2CCCCC2)NC(=O)c2ccc(CNC(=O)c3cnc4ccccn34)cc2)C1 (stereo partly shown)
remaining binding (cell-free assay; competition with immobilised ligand; 0.1 µM): 99%

CC(C)(C)c1nc(-c2cccc(NS(=O)(=O)c3c(F)cccc3F)c2F)c(-c2ccnc(N)n2)s1
remaining activity (enzyme activity; inhibitor; radiometric; 1 µM): 100%

Cc1ccc(C(=O)NCc2ccsc2)cc1C#Cc1cn(C(C)C)c2ncnc(N)c12
activity vs control (enzyme activity; inhibitor; 1 µM): 85%

Cc1noc([C@H]2C[C@@H](c3ccc(C(F)(F)F)cc3)CN(C(=O)N3CCS(=O)(=O)C3)C2)n1
remaining binding (cell-free assay; competition with immobilised ligand; 1 µM): 91%

COc1cc(Nc2cnc(C#N)c(O[C@H](C)CN(C)C)n2)ncc1-c1cnn(C)c1
remaining activity (enzyme activity; inhibitor; radiometric; 10 µM): 17%

Cc1sc(C(=O)NC2COC2)cc1-n1cc(NC(=O)Nc2c(F)cccc2Cl)cn1
remaining activity (enzyme activity; inhibitor; 10 µM): 129%

O=C(CSc1nc2nccnc2c(=O)n1CCc1ccccc1)Nc1nccs1
inhibition (enzyme activity; inhibitor; 10 µM): -7%

O=C(NCc1ncc(C(F)(F)F)cc1Cl)c1ccc2c(c1)C1(CCS(=O)(=O)CC1)[C@H](C1CC1)N2S(=O)(=O)c1ccc(F)cc1
remaining binding (cell-free assay; competition with immobilised ligand; 1 µM): 100%

CC(C)(C)C(=O)c1sc(NC2CCCCC2)nc1N
remaining activity (enzyme activity; inhibitor; 10 µM): 82%

O=C1Nc2ccc(Cl)cc2C1=Cc1cc(Cl)c(O)c(Cl)c1
remaining signal (cell-free assay; 0.5 µM): 14.5%

FC(F)(F)c1ccc2c(c1)nc(-c1cccnc1)n2C1CC1
remaining binding (cell-free assay; competition with immobilised ligand; 1 µM): 100%

CCN(CC)CCNC(=O)c1c(C)[nH]c(/C=C2\C(=O)Nc3ccc(F)cc32)c1C
inhibition (enzyme activity; inhibitor; 0.3 µM): -17%

CC/C(=N\NC(=O)NCc1cccc(O)c1)c1ccc(O)c(C)c1O
inhibition (enzyme activity; inhibitor; 0.1 µM): 4.6%

COc1cc2c(N3CCN(C(=O)Nc4ccc(OC(C)C)cc4)CC3)ncnc2cc1OCCCN1CCCCC1
remaining signal (cell-free assay; 0.5 µM): 100%

CC(=O)C1=C(C)N(c2cccc(C(F)(F)F)c2)C(=O)N[C@@H]1c1ccc(C#N)nc1
remaining binding (cell-free assay; competition with immobilised ligand; 1 µM): 100%

COc1cc(Nc2c(C#N)cnc3cc(OCCCN4CCN(C)CC4)c(OC)cc23)c(Cl)cc1Cl
remaining signal (cell-free assay; 0.5 µM): 97.7%

CN(c1ncccc1CNc1nc(Nc2ccc3c(c2)CC(=O)N3)ncc1C(F)(F)F)S(C)(=O)=O
inhibition (enzyme activity; inhibitor; 1 µM): 21.2%

CNC(=O)c1cc(Oc2ccc(NC(=O)Nc3ccc(Cl)c(C(F)(F)F)c3)cc2)ccn1
inhibition (enzyme activity; inhibitor; 10 µM): -16%

O=C(O)[C@H]1[C@H](Cn2nnc3ccccc3c2=O)CC[C@@H]1C(=O)c1ccc(OCCC2CCOCC2)cc1
remaining binding (cell-free assay; competition with immobilised ligand; 1 µM): 86%

Cc1cnc(NC2CCOCC2)nc1-n1cnc(C(=O)NC(CN)c2cc(F)cc(Cl)c2)c1 (stereo not shown)
remaining activity (enzyme activity; inhibitor; radiometric; 1 µM): 95%

CC1=C(C#N)C(c2ccc3c(c2)c(NC(=O)c2ccccc2C)nn3C)C(C#N)=C(C)N1
remaining binding (cell-free assay; competition with immobilised ligand; 1 µM): 100%

COc1cc(/C=C/C(=O)CC(=O)/C=C/c2ccc(O)c(OC)c2)ccc1O
activity vs control (enzyme activity; inhibitor; 1 µM): 12%

Nc1nc(NC2CCCCC2)sc1C(=O)c1ccccc1
remaining activity (enzyme activity; inhibitor; 10 µM): 69%
